Source: ChEMBL document CHEMBL4699593, “Identification of 2,4-Disubstituted Imidazopyridines as Hemozoin Formation Inhibitors with Fast-Killing Kinetics and In Vivo Efficacy in the Plasmodium falciparum NSG Mouse Model” (J Med Chem, 2020)
In brackets after ≈: the same amount, converted by molar mass.

Legend:
[1] = molecular target: Voltage-gated inwardly rectifying potassium channel KCNH2 (Homo sapiens, UniProt Q12809); assay: Inhibition of human ERG by patch clamp method
[2] = test system: Plasmodium falciparum; assay: Antiplasmodial activity against multidrug-resistant asexual blood stage Plasmodium falciparum K1 strain assessed as reduction in parasite growth after 72 hrs by NBT reagent based LDH assay; type: functional, organism-based; details: K1, 72 h
Procedure, shortened: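 Asexual blood-stage K1 (multidrug-resistant) parasites were read out by the parasite lactate dehydrogenase (pLDH) assay. […] Most individual values varied less than 2× (maximum 3×).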

[3] = Aqueous solubility of compound in phosphate buffer saline at pH 6.5 incubated for 20 hrs under shaking condition by shake-flask method based HPLC-DAD analysis; type: physicochemical; details: phosphate buffered saline
Procedure, shortened: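 Equilibrium aqueous solubility was measured at pH 6.5 using a miniaturized shake-flask method.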

[4] = test system: Plasmodium falciparum; assay: Antiplasmodial activity against multidrug-sensitive asexual blood stage Plasmodium falciparum NF54 strain assessed as reduction in parasite growth after 72 hrs by NBT reagent based LDH assay; type: functional, organism-based; details: NF54, 72 h
[5] = test system: CHO; assay: Cytotoxicity against CHO cells assessed as reduction in cell viability by MTT assay; type: cell-based, Cricetulus griseus; details: chinese hamster
Procedure, shortened: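 Cytotoxicity was measured in Chinese hamster ovary (CHO) cells and reported as CC50. The selectivity index is CC50 divided by NF54 IC50.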

Sequence of Voltage-gated inwardly rectifying potassium channel KCNH2 (Q12809 whole entry): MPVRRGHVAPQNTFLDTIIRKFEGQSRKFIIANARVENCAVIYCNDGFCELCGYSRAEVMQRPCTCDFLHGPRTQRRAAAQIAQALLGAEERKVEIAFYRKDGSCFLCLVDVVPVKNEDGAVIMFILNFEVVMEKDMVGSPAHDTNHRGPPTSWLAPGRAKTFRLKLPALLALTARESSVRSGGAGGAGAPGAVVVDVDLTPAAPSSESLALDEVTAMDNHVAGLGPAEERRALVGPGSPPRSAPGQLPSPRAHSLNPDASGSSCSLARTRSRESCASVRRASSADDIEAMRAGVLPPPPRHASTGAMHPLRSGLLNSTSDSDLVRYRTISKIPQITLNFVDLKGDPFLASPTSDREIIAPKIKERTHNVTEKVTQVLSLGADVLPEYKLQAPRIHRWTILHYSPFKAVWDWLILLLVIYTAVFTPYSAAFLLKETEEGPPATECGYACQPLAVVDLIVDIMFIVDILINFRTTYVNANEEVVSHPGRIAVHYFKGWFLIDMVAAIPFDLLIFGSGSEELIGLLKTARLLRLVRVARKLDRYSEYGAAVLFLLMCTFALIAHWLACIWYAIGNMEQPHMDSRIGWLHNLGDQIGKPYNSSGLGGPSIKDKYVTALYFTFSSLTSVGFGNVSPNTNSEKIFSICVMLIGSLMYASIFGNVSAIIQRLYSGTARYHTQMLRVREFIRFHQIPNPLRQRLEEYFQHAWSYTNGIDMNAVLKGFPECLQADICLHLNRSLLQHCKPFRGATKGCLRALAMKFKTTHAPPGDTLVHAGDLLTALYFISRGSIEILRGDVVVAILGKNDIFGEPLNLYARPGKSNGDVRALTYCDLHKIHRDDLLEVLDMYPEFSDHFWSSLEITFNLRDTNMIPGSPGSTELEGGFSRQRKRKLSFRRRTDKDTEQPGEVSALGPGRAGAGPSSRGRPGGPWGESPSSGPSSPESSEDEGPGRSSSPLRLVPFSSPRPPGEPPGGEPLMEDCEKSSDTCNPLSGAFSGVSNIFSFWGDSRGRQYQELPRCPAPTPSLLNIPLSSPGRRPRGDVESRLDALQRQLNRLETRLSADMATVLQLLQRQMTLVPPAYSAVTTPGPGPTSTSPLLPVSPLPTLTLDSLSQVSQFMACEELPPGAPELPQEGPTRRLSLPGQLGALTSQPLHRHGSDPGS

| SMILES | IC50 [1] | IC50 [2] | solubility thermodynamic at 20 h [3] | IC50 [4] | CC50 [5] |
| --- | --- | --- | --- | --- | --- |
| CN1CCCN(c2nccc3[nH]c(-c4cc(F)cc(F)c4)nc23)CC1 | 400 nM |  |  |  |  |
| Fc1ccc(-c2nc3c(N4CCNCC4)nccc3[nH]2)cc1F | 3400 nM | 970 nM | 150 µM (≈ 47.3 µg/mL) | 170 nM | 8100 nM |
| CN1CCN(C(=O)C2CCN(c3nccc4[nH]c(-c5ccc(F)c(F)c5)nc34)CC2)CC1 | 12000 nM | 380 nM | 200 µM (≈ 88.1 µg/mL) | 100 nM | > 50000 nM |
| CN1CCN(CC2CCN(c3nccc4[nH]c(-c5cccc(C(=O)N(C)C)c5)nc34)CC2)CC1 |  |  | 180 µM (≈ 83.1 µg/mL) | 1000 nM | > 50000 nM |
| Fc1cc(F)cc(-c2nc3c(N4CCC(CN5CCC(F)(F)CC5)CC4)nccc3[nH]2)c1 |  | 310 nM | < 5 µM | 200 nM | 26000 nM |
| CN1CCN(CC2CCN(c3nccc4[nH]c(-c5cccc(C(=O)O)c5)nc34)CC2)CC1 |  |  | 195 µM (≈ 84.7 µg/mL) | > 10000 nM | > 50000 nM |
| Fc1ccc(-c2nc3c(N4CCN5CCCC5C4)nccc3[nH]2)cc1F (centres undefined) |  | 480 nM | 120 µM (≈ 42.6 µg/mL) | 220 nM | 32000 nM |
| CN(C)C1CCN(c2nccc3[nH]c(-c4cccc(OC(F)(F)F)c4)nc23)CC1 |  | 190 nM | 180 µM (≈ 73 µg/mL) | 140 nM |  |
| CC(C)(C)N1CCN(CC2CCN(c3nccc4[nH]c(-c5cc(F)cc(F)c5)nc34)CC2)CC1 |  | 47 nM | 185 µM (≈ 86.7 µg/mL) | 19 nM | 8600 nM |
| CN1CCN(CC2CCN(c3nccc4[nH]c(-c5cccc(OCCN)c5)nc34)CC2)CC1 |  |  | 200 µM (≈ 89.9 µg/mL) | 2200 nM |  |
| CN1CCN(CC2CCN(c3nccc4c3nc(-c3cc(F)cc(F)c3)n4C)CC2)CC1 |  |  | 150 µM (≈ 66.1 µg/mL) | > 3000 nM |  |
| NCC1CCN(c2nccc3[nH]c(-c4cccc(OC(F)(F)F)c4)nc23)CC1 |  | 190 nM | 200 µM (≈ 78.3 µg/mL) | 68 nM | 2900 nM |
| Fc1ccc(-c2nc3c(N4CCOCC4)nccc3[nH]2)cc1F |  |  |  | 3100 nM |  |
| CN1CCN(C2CCN(c3nccc4[nH]c(-c5cccc(C#N)c5)nc34)CC2)CC1 |  | 580 nM |  | 110 nM | 16000 nM |
| OCCN1CCN(c2nccc3[nH]c(-c4ccc(F)c(F)c4)nc23)CC1 |  | 1400 nM | 95 µM (≈ 34.1 µg/mL) | 570 nM |  |
| Fc1ccc(-c2nc3c(N4CCCNCC4)nccc3[nH]2)cc1F |  | 1000 nM | 165 µM (≈ 54.3 µg/mL) | 210 nM | 7200 nM |
| CN1CCN(CC2CCN(c3nccc4[nH]c(-c5ccc(F)c(C(F)(F)F)c5)nc34)CC2)CC1 |  | 17 nM | 165 µM (≈ 78.6 µg/mL) | 50 nM | 3100 nM |
| CN1CCN(CC2CCN(c3ncnc4[nH]c(-c5cc(F)cc(F)c5)nc34)CC2)CC1 |  |  | 55 µM (≈ 23.5 µg/mL) | 1800 nM |  |
| Fc1ccc(-c2nc3c(C4CCNCC4)nccc3[nH]2)cc1F |  |  | 200 µM (≈ 62.9 µg/mL) | > 10000 nM |  |
| CN1CCN(C[C@H]2CCCN(c3nccc4[nH]c(-c5cc(F)cc(F)c5)nc34)C2)CC1 |  | 170 nM | 200 µM (≈ 85.3 µg/mL) | 73 nM | 7900 nM |
| COC(=O)c1cccc(-c2nc3c(N4CCC(N5CCN(C)CC5)CC4)nccc3[nH]2)c1 |  | 280 nM |  | 79 nM | 34000 nM |
| CN1CCN(CC2CCN(c3nccc4[nH]c(C5CCCC5)nc34)CC2)CC1 |  |  | < 5 µM | 9300 nM |  |
| CN1CCOC2(CCN(c3nccc4[nH]c(-c5cc(F)cc(F)c5)nc34)CC2)C1 |  | 320 nM | 175 µM (≈ 69.9 µg/mL) | 180 nM | 32000 nM |

| SMILES | IC50 [1] | IC50 [2] | solubility thermodynamic at 20 h [3] | IC50 [4] | CC50 [5] |
| --- | --- | --- | --- | --- | --- |
| CN1CCN([C@H]2CC[C@@H](Nc3nccc4[nH]c(-c5cc(F)cc(F)c5)nc34)CC2)CC1 |  | 310 nM | 200 µM (≈ 85.3 µg/mL) | 160 nM | 14000 nM |
| CN1CCN(CC2CCN(c3nccc4[nH]c(-c5ccc(F)c(Cl)c5)nc34)CC2)CC1 |  | 25 nM | 155 µM (≈ 68.7 µg/mL) | < 12 nM | 850 nM |
| CN1CCN(C2CCN(c3nccc4[nH]c(-c5cc(F)cc(F)c5)cc34)CC2)CC1 | 4000 nM |  |  |  |  |
| CN1CCN(CC2CCN(c3ccnc4[nH]c(-c5cc(F)cc(F)c5)nc34)CC2)CC1 |  |  | < 5 µM | 530 nM |  |
| C[C@@H]1CN(c2nccc3[nH]c(-c4ccc(F)c(F)c4)nc23)C[C@H](C)N1C |  | 720 nM | 50 µM (≈ 17.9 µg/mL) | 260 nM | > 50000 nM |
| Fc1cc(F)cc(-c2nc3c(N4CCC(CN5CCNCC5)CC4)nccc3[nH]2)c1 |  | 240 nM | 190 µM (≈ 78.4 µg/mL) | 38 nM | 20000 nM |
| CN1CCN([C@H]2CC[C@H](Nc3nccc4[nH]c(-c5cc(F)cc(F)c5)nc34)CC2)CC1 |  | 240 nM | 200 µM (≈ 85.3 µg/mL) | 130 nM | 11000 nM |
| CN1CCN(c2nccc3[nH]c(-c4cccc(OC(F)(F)F)c4)nc23)CC1 |  |  |  | 490 nM |  |
| NC1CCN(c2nccc3[nH]c(-c4ccc(F)c(F)c4)nc23)CC1 |  | 910 nM | 200 µM (≈ 65.9 µg/mL) | 110 nM | 8200 nM |
| Fc1ccc(-c2nc3c(N4CCC(N5CCNCC5)CC4)nccc3[nH]2)cc1C(F)(F)F |  | 460 nM | 200 µM (≈ 89.7 µg/mL) | 36 nM | 34000 nM |
| CN1CCN(CC2CCN(c3nccc4[nH]c(-c5cc(F)cc(C(F)(F)F)c5)nc34)CC2)CC1 |  | 89 nM | 165 µM (≈ 78.6 µg/mL) | 54 nM | 3100 nM |
| O=S1(=O)CCN(CC2CCN(c3nccc4[nH]c(-c5cc(F)cc(F)c5)nc34)CC2)CC1 |  |  | < 5 µM | 1400 nM | > 50000 nM |
| CN1CCOC2(CCN(c3nccc4[nH]c(-c5cc(F)cc(F)c5)cc34)CC2)C1 | ≤ 3000 nM |  |  |  |  |
| Fc1ccc(-c2nc3c(N4CCN(c5ccccc5)CC4)nccc3[nH]2)cc1F |  |  |  | > 1000 nM |  |
| CN1CCN(C2CCN(c3nccc4[nH]c(-c5cccc(S(C)(=O)=O)c5)nc34)CC2)CC1 |  | 1500 nM | 190 µM (≈ 86.4 µg/mL) | 450 nM | > 50000 nM |
| Fc1cc(F)cc(-c2nc3c(N4CCC(CN5CCOCC5)CC4)nccc3[nH]2)c1 |  | 390 nM | 25 µM (≈ 10.3 µg/mL) | 290 nM | > 50000 nM |
| CN1CCN(C2CCN(c3nccc4[nH]c(-c5ccc(F)c(C(F)(F)F)c5)nc34)CC2)CC1 |  | 80 nM | 195 µM (≈ 90.2 µg/mL) | 58 nM | 4800 nM |
| CN1CCN(C2CCN(c3nccc4[nH]c(C5CCCC5)nc34)CC2)CC1 |  |  | 170 µM (≈ 62.6 µg/mL) | > 10000 nM |  |
| C[C@@H]1CN(c2nccc3[nH]c(-c4ccc(F)c(F)c4)nc23)C[C@H](C)N1 |  | 450 nM | 190 µM (≈ 65.2 µg/mL) | 76 nM | 6500 nM |
| Fc1ccc(-c2nc3c(N4CCN(CC(F)(F)F)CC4)nccc3[nH]2)cc1F |  |  | 10 µM (≈ 3.97 µg/mL) | 2300 nM | 39000 nM |
| O=C1CN(c2nccc3[nH]c(-c4ccc(F)c(F)c4)nc23)CCN1 |  |  | < 5 µM | > 10000 nM |  |
| Fc1ccc(-c2nc3c(N4CCN5CCC4CC5)nccc3[nH]2)cc1F |  | 430 nM | 200 µM (≈ 71.1 µg/mL) | 79 nM | 28000 nM |
| CN1CCN(C[C@@H]2CCCN(c3nccc4[nH]c(-c5cc(F)cc(F)c5)nc34)C2)CC1 |  | 130 nM | 145 µM (≈ 61.8 µg/mL) | 28 nM | 3200 nM |
